Data set [1] has as its system RAW264.7. Kind of data set: Cytotoxicity against mouse RAW264.7 cells after 24 hrs by MTT assay. Type of data set: cell-based. Particulars: raw264.7, 24 h. A digest of the protocol:
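RAW 264.7 macrophages seeded at 5 × 10^5 cells/mL in RPMI 1640 with 10% FBS. Compound in DMSO was added with LPS 1 µg/mL. Viability was read by MTT mitochondrial reduction colorimetric assay after 24 h exposure.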

Data set [2] deals with RAW264.7. Kind of data set: Antiinflammatory activity in mouse RAW264.7 assessed as inhibition LPS-induced nitric oxide production cells after 24 hrs. In kind it is functional, cell-based. As to conditions: RAW264.7, 24 h. In short, it runs like this:
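RAW 264.7 cells in RPMI 1640 with 10% heat-inactivated FBS, seeded at 5 × 10^5 cells/mL and cultured 1 h. Compound in DMSO was added at various concentrations together with LPS (final 1 µg/mL), then incubated 24 h. Supernatant nitrite was measured with Griess reagent (1% sulfanilamide in 5% H3PO4 plus 0.1% naphthylethylene diamine) at 540 nm. Inhibitory rate versus LPS-only wells.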

Data set [3] deals with RAW264.7. Kind of data set: Antiinflammatory activity in mouse RAW264.7 cells assessed as inhibition of LPS-induced IL-6 production by ELISA. Type of data set: functional, cell-based. In short, it runs like this:
(§1)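 RAW 264.7 cells in RPMI 1640, seeded at 5 × 10^5 cells/mL and cultured 1 h. Compound in DMSO was co-added with LPS (final 1 µg/mL). After 6 h culture, supernatant TNF-α and IL-6 were quantified with mouse ELISA kits. LPS-only and DMSO-only (no LPS) wells served as references.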
On the technique in general: In an ELISA, binding on a coated surface is turned into a signal by an enzyme label.

The test system of data set [4] is RAW264.7. The data set can be described thus: Antiinflammatory activity in mouse RAW264.7 cells assessed as inhibition of LPS-induced TNFalpha production by ELISA. In kind it is functional, cell-based. A digest of the protocol:
as §1

The structures appear in SMILES notation.

For `COc1cccc2c1[nH]c1c(CCC(O)c3nccc4c3[nH]c3ccccc34)ncc(OC)c12` (configuration not stated) [QUASSIDINE B], the Activity entry with RAW264.7 [1] was “Toxic”.

With `COc1cccc2c1[nH]c1c([C@@H]3CC[C@H]3c3ncc(OC)c4c3[nH]c3ccccc34)ncc(OC)c12` [QUASSIDINE A], the IC50 (commonly the concentration needed to halve the response being measured) with RAW264.7 [2] is 89.4 µM; in the data set with RAW264.7 [3], greater than 100 µM; in the data set on RAW264.7 [4], 88.4 µM.

With `C[C@]12CCC(=O)C=C1CC[C@@H]1[C@@H]2[C@@H](O)C[C@@]2(C)[C@H]1CC[C@]2(O)C(=O)CO` [HYDROCORTISONE], in the data set on RAW264.7 [4], the IC50 stood at 85.6 µM.

With `COc1cccc2c1[nH]c1c(CCC(OC)c3nccc4c3[nH]c3ccccc34)ncc(OC)c12` (configuration not stated) [QUASSIDINE D], the IC50 in the data set with RAW264.7 [2], in the data set on RAW264.7 [3] and with RAW264.7 [4] was greater than 100 µM in each case.

With `COc1cnc(CCC(O)c2nccc3c2[nH]c2ccccc23)c2[nH]c3ccccc3c12` (configuration not stated) [QUASSIDINE C], the Activity entry with RAW264.7 [1] is recorded as “Toxic”.

For the compound `COc1cccc2c1[nH]c1c(CCC(OC)C(=O)c3nccc4c3[nH]c3ccccc34)ncc(OC)c12` (configuration not stated) [PICRASIDINE C], the IC50 in the data set with RAW264.7 [2] was 89.9 µM; in the data set on RAW264.7 [3], greater than 100 µM; in the data set on RAW264.7 [4], greater than 100 µM.

Values taken from ChEMBL document CHEMBL1154901, “Quassidines A-D, bis-beta-carboline alkaloids from the stems of Picrasma quassioides” (J Nat Prod, 2010).
